In brackets after ≈: the same amount, converted by molar mass. Activity calls are given as the source filed them. The rule behind the calls is not given here.
Key:
Mycobacterium avium [1] = test: Antimycobacterial activity against isoniazid, rifampicin, ethambutol and ofloxacin-resistant Mycobacterium avium My 330/88 after 14 days; format: functional; conditions: My 330/88, 336 h
Method in brief: (§1)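 Micromethod MIC in Šula's semisynthetic medium at 37 °C. Compounds added in DMSO at 1000 down to 0.032 µmol/L. Isoniazid standard in sterile water at 0.5–250 µmol/L. Inocula: H37Rv 10^3, M. avium 10^5, M. kansasii 10^4. Read at 14 and 21 d, plus 7 d for M. kansasii.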

[2] = test system: Staphylococcus epidermidis; test: Antibacterial activity against Staphylococcus epidermidis H 6966/08 after 24 hrs by broth microdilution method; format: functional; conditions: H 6966/08, 24 h
Method in brief: (§2)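 Broth microdilution in Mueller–Hinton broth, compounds dissolved in DMSO, tested over a dilution series from 500 downward. MIC taken as ≥95% growth reduction (IC95) versus drug-free control. Benzylpenicillin comparator. Readings at 24 and 48 h.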

[3] = test system: Mycobacterium tuberculosis; test: Antimycobacterial activity against Mycobacterium tuberculosis H37Rv My 331/88 after 14 days; format: functional; conditions: H37Rv My 331/88, 336 h; method in brief: as §1
Mycobacterium kansasii [4] = test: Antimycobacterial activity against Mycobacterium kansasii 6509/96 after 14 days; format: functional; conditions: 6509/96, 336 h; method in brief: as §1
Lichtheimia corymbifera [5] = test: Antifungal activity against Absidia corymbifera 272 after 24 hrs by broth microdilution method; format: functional; conditions: Lichtheimia corymbifera, 272, 24 h
Method in brief: (§3)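 Broth microdilution in RPMI 1640 with glutamine, fluconazole as reference. For yeasts, MIC is ≥80% growth reduction (IC80) versus control. For filamentous fungi, the value is expressed as IC50. Readings at 24 and 48 h.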

Candida albicans [6] = test: Antifungal activity against Candida albicans ATCC 44859 after 24 hrs by broth microdilution method; format: functional; conditions: ATCC 44859, 24 h; method in brief: as §3
[7] = test system: Staphylococcus epidermidis; test: Antibacterial activity against Staphylococcus epidermidis H 6966/08 after 48 hrs by broth microdilution method; format: functional; conditions: H 6966/08, 48 h; method in brief: as §2
Lichtheimia corymbifera [8] = test: Antifungal activity against Absidia corymbifera 272 after 48 hrs by broth microdilution method; format: functional; conditions: Lichtheimia corymbifera, 272, 48 h; method in brief: as §3
Klebsiella pneumoniae [9] = test: Antibacterial activity against ESBL-positive Klebsiella pneumoniae J 14368/08 at 500 micromol/L after 24 to 48 hrs by broth microdilution method; format: functional, organism-based; method in brief: as §2
Candida albicans [10] = test: Antifungal activity against Candida albicans ATCC 44859 after 48 hrs by broth microdilution method; format: functional; conditions: ATCC 44859, 48 h; method in brief: as §3
[11] = test system: Mycobacterium tuberculosis; test: Antimycobacterial activity against Mycobacterium tuberculosis H37Rv My 331/88 after 21 days; format: functional; conditions: H37Rv My 331/88, 504 h; method in brief: as §1
Mycobacterium kansasii [12] = test: Antimycobacterial activity against Mycobacterium kansasii My 235/80 after 7 days; format: functional; conditions: My 235/80, 168 h; method in brief: as §1
Trichosporon asahii [13] = test: Antifungal activity against Trichosporon asahii 1188 after 24 hrs by broth microdilution method; format: functional; conditions: Trichosporon asahii, 1188, 24 h; method in brief: as §3
Escherichia coli = test: Antibacterial activity against Escherichia coli CCM 4517 at 500 micromol/L after 24 to 48 hrs by broth microdilution method; format: functional, organism-based; method in brief: as §2
Mycobacterium kansasii [14] = test: Antimycobacterial activity against Mycobacterium kansasii 6509/96 after 7 days; format: functional; conditions: 6509/96, 168 h; method in brief: as §1
Klebsiella pneumoniae [15] = test: Antibacterial activity against Klebsiella pneumoniae D 11750/08 at 500 micromol/L after 24 to 48 hrs by broth microdilution method; format: functional, organism-based; method in brief: as §2
Mycobacterium avium [16] = test: Antimycobacterial activity against isoniazid, rifampicin, ethambutol and ofloxacin-resistant Mycobacterium avium My 330/88 after 21 days; format: functional; conditions: My 330/88, 504 h; method in brief: as §1
Nakaseomyces glabratus = test: Antifungal activity against Candida glabrata 20/I at 500 micromol/L after 24 to 48 hrs by broth microdilution method; format: functional, organism-based; method in brief: as §3
Mycobacterium kansasii [17] = test: Antimycobacterial activity against Mycobacterium kansasii 6509/96 after 21 days; format: functional; conditions: 6509/96, 504 h; method in brief: as §1
Candida tropicalis = test: Antifungal activity against Candida tropicalis 156 at 500 micromol/L after 24 to 48 hrs by broth microdilution method; format: functional, organism-based; method in brief: as §3
Enterococcus sp. = test: Antibacterial activity against Enterococcus sp. J 14365/08 at 500 micromol/L after 24 to 48 hrs by broth microdilution method; format: functional, organism-based; method in brief: as §2
Staphylococcus aureus [18] = test: Antibacterial activity against Staphylococcus aureus CCM 4516/08 after 48 hrs by broth microdilution method; format: functional; conditions: CCM 4516/08, 48 h; method in brief: as §2
HepG2 = test: Cytotoxicity against human HepG2 cells after 24 hrs by CellTiter assay; format: cell-based; conditions: HepG2, 24 h
Method in brief: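 HepG2 cells (passage 27–33) in MEM with 10% FBS, L-glutamine and NEAA, seeded at 1×10^4 per well. Treated next day with compounds at 0.1–100 µM (or 0.1–25 µmol/L), triplicates, <1% DMSO, for 24 h at 37 °C, 5% CO2. MTS reagent added for 2 h, absorbance read at 490 nm. IC50 taken against untreated (100%) and 10% DMSO (0%) controls.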

Staphylococcus aureus [19] = test: Antibacterial activity against methicillin-resistant Staphylococcus aureus H 5996/08 after 24 hrs by broth microdilution method; format: functional; conditions: H 5996/08, 24 h; method in brief: as §2
Trichosporon asahii [20] = test: Antifungal activity against Trichosporon asahii 1188 after 48 hrs by broth microdilution method; format: functional; conditions: Trichosporon asahii, 1188, 48 h; method in brief: as §3
Mycobacterium kansasii [21] = test: Antimycobacterial activity against Mycobacterium kansasii My 235/80 after 21 days; format: functional; conditions: My 235/80, 504 h; method in brief: as §1
Aspergillus fumigatus [22] = test: Antifungal activity against Aspergillus fumigatus 231 after 24 hrs by broth microdilution method; format: functional; conditions: Aspergillus fumigatus, 231, 24 h; method in brief: as §3
[23] = test system: Trichophyton mentagrophytes; test: Antifungal activity against Trichophyton mentagrophytes 445 after 120 hrs by broth microdilution method; format: functional; conditions: Trichophyton mentagrophytes, 445, 120 h
Method in brief: (§4)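 Filamentous dermatophyte tested by broth microdilution in RPMI 1640 with glutamine, fluconazole as reference. Value expressed as IC50 relative to growth control. Read at 72 and 120 h.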

Pichia kudriavzevii [24] = test: Antifungal activity against Candida krusei E28 after 48 hrs by broth microdilution method; format: functional; conditions: E28, 48 h; method in brief: as §3
Staphylococcus aureus [25] = test: Antibacterial activity against methicillin-resistant Staphylococcus aureus H 5996/08 after 48 hrs by broth microdilution method; format: functional; conditions: H 5996/08, 48 h; method in brief: as §2
Aspergillus fumigatus [26] = test: Antifungal activity against Aspergillus fumigatus 231 after 48 hrs by broth microdilution method; format: functional; conditions: Aspergillus fumigatus, 231, 48 h; method in brief: as §3
[27] = test system: Trichophyton mentagrophytes; test: Antifungal activity against Trichophyton mentagrophytes 445 after 72 hrs by broth microdilution method; format: functional; conditions: Trichophyton mentagrophytes, 445, 72 h; method in brief: as §4
Staphylococcus aureus [28] = test: Antibacterial activity against Staphylococcus aureus CCM 4516/08 after 24 hrs by broth microdilution method; format: functional; conditions: CCM 4516/08, 24 h; method in brief: as §2
Mycobacterium kansasii [29] = test: Antimycobacterial activity against Mycobacterium kansasii My 235/80 after 14 days; format: functional; conditions: My 235/80, 336 h; method in brief: as §1
Pseudomonas aeruginosa = test: Antibacterial activity against Pseudomonas aeruginosa CCM 1961 at 500 micromol/L after 24 to 48 hrs by broth microdilution method; format: functional, organism-based; method in brief: as §2
Pichia kudriavzevii [30] = test: Antifungal activity against Candida krusei E28 after 24 hrs by broth microdilution method; format: functional; conditions: E28, 24 h; method in brief: as §3

Structure (SMILES) | MIC (Mycobacterium avium [1]) | MIC95 [2] | MIC [3] | MIC (Mycobacterium kansasii [4]) | MIC50 (Lichtheimia corymbifera [5]) | MIC80 (Candida albicans [6]) | MIC95 [7] | MIC50 (Lichtheimia corymbifera [8]) | Activity (Klebsiella pneumoniae [9]) | MIC80 (Candida albicans [10]) | MIC [11] | MIC (Mycobacterium kansasii [12]) | MIC80 (Trichosporon asahii [13]) | Activity (Escherichia coli) | MIC (Mycobacterium kansasii [14]) | Activity (Klebsiella pneumoniae [15]) | MIC (Mycobacterium avium [16]) | Activity (Nakaseomyces glabratus) | MIC (Mycobacterium kansasii [17]) | Activity (Candida tropicalis) | further results
CCOP(=O)(OCC)Oc1cc(Cl)ccc1C(=O)Nc1cccc(F)c1 | 16 µM (≈ 6.43 µg/mL) | 250 µM (≈ 100 µg/mL) | 8 µM (≈ 3.21 µg/mL) | 16 µM (≈ 6.43 µg/mL) | > 500 µM | > 500 µM | 250 µM (≈ 100 µg/mL) | > 500 µM | inactive | > 500 µM | 8 µM (≈ 3.21 µg/mL) | 8 µM (≈ 3.21 µg/mL) | > 500 µM | inactive | 8 µM (≈ 3.21 µg/mL) | inactive | 16 µM (≈ 6.43 µg/mL) | inactive | 16 µM (≈ 6.43 µg/mL) | inactive | Activity (Enterococcus sp.): inactive; MIC95 (Staphylococcus aureus [18]): 250 µM (≈ 100 µg/mL); IC50 (HepG2): 11.2 µM; MIC95 (Staphylococcus aureus [19]): 250 µM (≈ 100 µg/mL); MIC80 (Trichosporon asahii [20]): > 500 µM; MIC (Mycobacterium kansasii [21]): 16 µM (≈ 6.43 µg/mL); MIC50 (Aspergillus fumigatus [22]): > 500 µM; MIC50 [23]: 500 µM (≈ 201 µg/mL); MIC80 (Pichia kudriavzevii [24]): > 500 µM; MIC95 (Staphylococcus aureus [25]): 250 µM (≈ 100 µg/mL); MIC50 (Aspergillus fumigatus [26]): > 500 µM; MIC50 [27]: 500 µM (≈ 201 µg/mL); MIC95 (Staphylococcus aureus [28]): 125 µM (≈ 50.2 µg/mL); MIC (Mycobacterium kansasii [29]): 16 µM (≈ 6.43 µg/mL); Activity (Pseudomonas aeruginosa): inactive; MIC80 (Pichia kudriavzevii [30]): > 500 µM
CCOP(=O)(OCC)Oc1ccc(Br)cc1C(=O)Nc1ccc(Br)cc1 | 8 µM (≈ 4.06 µg/mL) | 1.95 µM (≈ 0.989 µg/mL) | 2 µM (≈ 1.01 µg/mL) | 4 µM (≈ 2.03 µg/mL) | 125 µM (≈ 63.4 µg/mL) | > 500 µM | 1.95 µM (≈ 0.989 µg/mL) | 125 µM (≈ 63.4 µg/mL) | inactive | > 500 µM | 2 µM (≈ 1.01 µg/mL) | 2 µM (≈ 1.01 µg/mL) | 62.5 µM (≈ 31.7 µg/mL) | inactive | 4 µM (≈ 2.03 µg/mL) | inactive | 8 µM (≈ 4.06 µg/mL) | inactive | 4 µM (≈ 2.03 µg/mL) | inactive | Activity (Enterococcus sp.): inactive; MIC95 (Staphylococcus aureus [18]): 7.81 µM (≈ 3.96 µg/mL); IC50 (HepG2): 5.6 µM; MIC95 (Staphylococcus aureus [19]): 3.9 µM (≈ 1.98 µg/mL); MIC80 (Trichosporon asahii [20]): 62.5 µM (≈ 31.7 µg/mL); MIC (Mycobacterium kansasii [21]): 4 µM (≈ 2.03 µg/mL); MIC50 (Aspergillus fumigatus [22]): 500 µM (≈ 254 µg/mL); MIC50 [23]: 3.9 µM (≈ 1.98 µg/mL); MIC80 (Pichia kudriavzevii [24]): 125 µM (≈ 63.4 µg/mL); MIC95 (Staphylococcus aureus [25]): 3.9 µM (≈ 1.98 µg/mL); MIC50 (Aspergillus fumigatus [26]): 500 µM (≈ 254 µg/mL); MIC50 [27]: 3.9 µM (≈ 1.98 µg/mL); MIC95 (Staphylococcus aureus [28]): 7.81 µM (≈ 3.96 µg/mL); MIC (Mycobacterium kansasii [29]): 4 µM (≈ 2.03 µg/mL); Activity (Pseudomonas aeruginosa): inactive; MIC80 (Pichia kudriavzevii [30]): 125 µM (≈ 63.4 µg/mL)

Source: ChEMBL document CHEMBL3102784, “Salicylanilide diethyl phosphates: synthesis, antimicrobial activity and cytotoxicity” (Bioorg Med Chem, 2014)
